Source: ChEMBL document CHEMBL5385894, “The discovery of 12β-methyl-17-epi-18-nor-bile acids as potent and selective TGR5 agonists” (Eur J Med Chem, 2023)
Active and inactive are the calls of the source. No cut-off for these calls is given here.

Molecular target: T1, G-protein coupled bile acid receptor 1 (Homo sapiens) (UniProt Q8TDU6)
T1 sequence (whole entry): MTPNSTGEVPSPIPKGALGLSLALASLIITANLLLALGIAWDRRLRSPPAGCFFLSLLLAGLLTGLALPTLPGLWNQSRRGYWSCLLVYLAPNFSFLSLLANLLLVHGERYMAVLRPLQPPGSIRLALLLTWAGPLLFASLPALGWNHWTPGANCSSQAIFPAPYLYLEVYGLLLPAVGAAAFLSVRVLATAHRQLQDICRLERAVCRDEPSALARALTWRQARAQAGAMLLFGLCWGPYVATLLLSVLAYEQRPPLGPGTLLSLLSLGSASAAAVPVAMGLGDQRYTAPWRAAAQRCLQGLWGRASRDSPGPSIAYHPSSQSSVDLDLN
Assay: Agonist activity at human TGR5 expressed in HEK293 cells at 10 uM incubated for 30 mins by SEAP reporter gene based assay relative to control
Type: functional, cell-based
Conditions: not given
Procedure, shortened: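 293T/17 cells reverse-transfected with human TGR5 on reporter strips (3.8 × 10^4 cells/well, 20 h), then moved to serum-free DMEM stimulation medium with 1% DMSO. Compound at 10 µM in triplicate, 30 min on the bench, then 7 h at 37 °C. Medium heated 65 °C 30 min, SEAP substrate added, luminescence read. Efficacy is basal-subtracted RLU as % of 10 µM LCA. Mean ± SD of ≥2 independent experiments.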

**Q.** For `C[C@H](CCC(=O)O)[C@H]1CC[C@@H]2[C@@H]1[C@H](C)C[C@H]1[C@H]2[C@H](O)C[C@@H]2C[C@H](O)CC[C@@]21C`, which Activity is on record?
**A.** inactive

**Q.** Which Activity does the source give for `C[C@H](CCCC(=O)O)[C@@H]1CC[C@@H]2[C@@H]1[C@H](C)C[C@H]1[C@H]2[C@H](O)C[C@@H]2C[C@H](O)CC[C@@]21C` here?
**A.** 26%

**Q.** Which Activity does the source give for `C[C@H](CCCCC(=O)O)[C@H]1CC[C@@H]2[C@@H]1[C@H](C)C[C@H]1[C@H]2[C@H](O)C[C@@H]2C[C@H](O)CC[C@@]21C` here?
**A.** inactive

**Q.** Which Activity does the source give for `CC[C@H]1[C@@H](O)[C@H]2[C@@H]3CC[C@@H]([C@H](C)C(=O)O)[C@H]3[C@H](C)C[C@@H]2[C@@]2(C)CC[C@@H](O)C[C@@H]12` here?
**A.** 10%

**Q.** Which Activity does the source give for `CC[C@H]1[C@@H](O)[C@H]2[C@@H]3CC[C@H]([C@H](C)CC(=O)O)[C@H]3[C@H](C)C[C@@H]2[C@@]2(C)CC[C@@H](O)C[C@@H]12` here?
**A.** 11%

**Q.** With `C[C@H](CC(=O)NCCS(=O)(=O)O)[C@@H]1CC[C@@H]2[C@@H]1[C@H](C)C[C@H]1[C@H]2[C@H](O)C[C@@H]2C[C@H](O)CC[C@@]21C` as the compound, how does the Activity read?
**A.** 7%

**Q.** With `CC[C@H]1[C@@H](O)[C@H]2[C@@H]3CC[C@H]([C@H](C)CCCC(=O)NCCS(=O)(=O)O)[C@H]3[C@H](C)C[C@@H]2[C@@]2(C)CC[C@@H](O)C[C@@H]12` as the compound, how does the Activity read?
**A.** inactive

**Q.** Which Activity does the source give for `C[C@H](CC(=O)O)[C@@H]1CC[C@@H]2[C@@H]1[C@H](C)C[C@H]1[C@H]2[C@H](O)C[C@@H]2C[C@H](O)CC[C@@]21C` here?
**A.** 4%

**Q.** For `C[C@@H]1C[C@H]2[C@H]([C@@H]3CC[C@@H]([C@H](C)C(=O)O)[C@H]31)[C@H](O)C[C@@H]1C[C@H](O)CC[C@@]12C`, which Activity is on record?
**A.** 4%

**Q.** How did the Activity turn out when `CC[C@H]1[C@@H](O)[C@H]2[C@@H]3CC[C@H]([C@H](C)CCC(=O)O)[C@H]3[C@H](C)C[C@@H]2[C@@]2(C)CC[C@@H](O)C[C@@H]12` was run?
**A.** 33%

**Q.** With `C[C@H](CCCC(=O)O)[C@H]1CC[C@@H]2[C@@H]1[C@H](C)C[C@H]1[C@H]2[C@H](O)C[C@@H]2C[C@H](O)CC[C@@]21C` as the compound, how does the Activity read?
**A.** inactive

**Q.** How did the Activity turn out when `CC[C@H]1[C@@H](O)[C@H]2[C@@H]3CC[C@H]([C@H](C)CC(=O)NCCS(=O)(=O)O)[C@H]3[C@H](C)C[C@@H]2[C@@]2(C)CC[C@@H](O)C[C@@H]12` was run?
**A.** inactive

Same assay, conditions: filed as agonist

**Q.** With `CC[C@H]1[C@@H](O)[C@H]2[C@@H]3CC[C@@H]([C@H](C)CCC(=O)NCCS(=O)(=O)O)[C@H]3[C@H](C)C[C@@H]2[C@@]2(C)CC[C@@H](O)C[C@@H]12` as the compound, how does the Activity read?
**A.** 99%

**Q.** With `C[C@H](CCCC(=O)NCCS(=O)(=O)O)[C@@H]1CC[C@@H]2[C@@H]1[C@H](C)C[C@H]1[C@H]2[C@H](O)C[C@@H]2C[C@H](O)CC[C@@]21C` as the compound, how does the Activity read?
**A.** 62%

**Q.** For `CC[C@H]1[C@@H](O)[C@H]2[C@@H]3CC[C@@H]([C@H](C)CCCC(=O)O)[C@H]3[C@H](C)C[C@@H]2[C@@]2(C)CC[C@@H](O)C[C@@H]12`, which Activity is on record?
**A.** 69%

**Q.** `C[C@H](CCC(=O)NCCS(=O)(=O)O)[C@@H]1CC[C@@H]2[C@@H]1[C@H](C)C[C@H]1[C@H]2[C@H](O)C[C@@H]2C[C@H](O)CC[C@@]21C` was tested. Which Activity did it give?
**A.** 61%

**Q.** For `CC[C@H]1[C@@H](O)[C@H]2[C@@H]3CC[C@H]([C@H](C)CCCC(=O)O)[C@H]3[C@H](C)C[C@@H]2[C@@]2(C)CC[C@@H](O)C[C@@H]12`, which Activity is on record?
**A.** 54%

**Q.** With `CC[C@H]1[C@@H](O)[C@H]2[C@@H]3CC[C@@H]([C@H](C)CCC(=O)O)[C@H]3[C@H](C)C[C@@H]2[C@@]2(C)CC[C@@H](O)C[C@@H]12` as the compound, how does the Activity read?
**A.** 62%

**Q.** Which Activity does the source give for `CC[C@H]1[C@@H](O)[C@H]2[C@@H]3CC[C@@H]([C@H](C)CCCC(=O)NCCS(=O)(=O)O)[C@H]3[C@H](C)C[C@@H]2[C@@]2(C)CC[C@@H](O)C[C@@H]12` here?
**A.** 99%

**Q.** `CC[C@H]1[C@@H](O)[C@H]2[C@@H]3CC[C@H]([C@H](C)CCC(=O)NCCS(=O)(=O)O)[C@H]3[C@H](C)C[C@@H]2[C@@]2(C)CC[C@@H](O)C[C@@H]12` was tested. Which Activity did it give?
**A.** 99%

**Q.** Which Activity does the source give for `CC[C@H]1[C@@H](O)[C@H]2[C@@H]3CC[C@@H]([C@H](C)C(=O)NCCS(=O)(=O)O)[C@H]3[C@H](C)C[C@@H]2[C@@]2(C)CC[C@@H](O)C[C@@H]12` here?
**A.** 61%

**Q.** With `CC[C@H]1[C@@H](O)[C@H]2[C@@H]3CC[C@@H]([C@H](C)CC(=O)O)[C@H]3[C@H](C)C[C@@H]2[C@@]2(C)CC[C@@H](O)C[C@@H]12` as the compound, how does the Activity read?
**A.** 42%

**Q.** Which Activity does the source give for `CC[C@H]1[C@@H](O)[C@H]2[C@@H]3CC[C@@H]([C@H](C)CC(=O)NCCS(=O)(=O)O)[C@H]3[C@H](C)C[C@@H]2[C@@]2(C)CC[C@@H](O)C[C@@H]12` here?
**A.** 42%

**Q.** `C[C@@H]1C[C@H]2[C@H]([C@@H]3CC[C@@H]([C@H](C)C(=O)NCCS(=O)(=O)O)[C@H]31)[C@H](O)C[C@@H]1C[C@H](O)CC[C@@]12C` was tested. Which Activity did it give?
**A.** 56%

**Q.** How did the Activity turn out when `C[C@H](CCCCC(=O)O)[C@@H]1CC[C@@H]2[C@@H]1[C@H](C)C[C@H]1[C@H]2[C@H](O)C[C@@H]2C[C@H](O)CC[C@@]21C` was run?
**A.** 43%

Molecular target: T2, Bile acid receptor (Homo sapiens) (UniProt Q96RI1)
T2 sequence (whole entry): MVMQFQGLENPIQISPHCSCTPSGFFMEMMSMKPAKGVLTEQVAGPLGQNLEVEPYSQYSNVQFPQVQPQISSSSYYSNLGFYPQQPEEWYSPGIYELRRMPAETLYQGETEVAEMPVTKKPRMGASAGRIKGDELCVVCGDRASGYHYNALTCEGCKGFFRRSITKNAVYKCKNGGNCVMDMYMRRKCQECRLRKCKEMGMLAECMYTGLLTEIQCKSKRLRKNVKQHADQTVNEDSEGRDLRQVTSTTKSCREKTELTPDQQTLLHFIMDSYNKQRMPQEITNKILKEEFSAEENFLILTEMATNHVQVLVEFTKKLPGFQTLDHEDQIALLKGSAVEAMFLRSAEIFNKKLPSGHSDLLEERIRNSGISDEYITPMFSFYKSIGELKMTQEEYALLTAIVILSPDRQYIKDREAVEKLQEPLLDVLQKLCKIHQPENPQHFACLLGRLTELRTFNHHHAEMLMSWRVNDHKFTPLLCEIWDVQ
Assay: Agonist activity at FXR (unknown origin) at 10 uM relative to control
Conditions: not given
Procedure, shortened: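 Nuclear hormone receptor (NHR) transactivation screen at FXR run by Eurofins DiscoverX; test agents at 10 µM.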

**Q.** For `CC[C@H]1[C@@H](O)[C@H]2[C@@H]3CC[C@@H]([C@H](C)CCCC(=O)O)[C@H]3[C@H](C)C[C@@H]2[C@@]2(C)CC[C@@H](O)C[C@@H]12`, which Activity is on record?
**A.** 23%

**Q.** Which Activity does the source give for `CC[C@H]1[C@@H](O)[C@H]2[C@@H]3CC[C@@H]([C@H](C)CCC(=O)O)[C@H]3[C@H](C)C[C@@H]2[C@@]2(C)CC[C@@H](O)C[C@@H]12` here?
**A.** 31%

Molecular target: T3, G-protein coupled bile acid receptor 1 (Homo sapiens, UniProt Q8TDU6)
T3 sequence (Q8TDU6 whole entry): T1 sequence (whole entry)
Assay: Agonist activity at human TGR5 expressed in HEK293 cells incubated for 30 mins by SEAP reporter gene based assay
Type: functional, cell-based
Conditions: not given
Procedure, shortened: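 Human TGR5 reverse-transfected 293T/17 cells in serum-free stimulation medium with 1% DMSO received a concentration series in triplicate, 30 min at bench then 7 h at 37 °C, 5% CO2. SEAP luminescence was read after heat inactivation at 65 °C. Response is % of 10 µM LCA, fitted by four-parameter unconstrained nonlinear regression to give EC50. Mean ± SD of three independent experiments.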

**Q.** `CC[C@H]1[C@@H](O)[C@H]2[C@@H]3CC[C@@H]([C@H](C)CCC(=O)NCCS(=O)(=O)O)[C@H]3[C@H](C)C[C@@H]2[C@@]2(C)CC[C@@H](O)C[C@@H]12` was tested. Which EC50 did it give?
**A.** 310 nM

**Q.** How did the EC50 turn out when `CC[C@H]1[C@@H](O)[C@H]2[C@@H]3CC[C@@H]([C@H](C)CCCC(=O)NCCS(=O)(=O)O)[C@H]3[C@H](C)C[C@@H]2[C@@]2(C)CC[C@@H](O)C[C@@H]12` was run?
**A.** 270 nM

**Q.** For `CC[C@H]1[C@@H](O)[C@H]2[C@@H]3CC[C@H]([C@H](C)CCC(=O)NCCS(=O)(=O)O)[C@H]3[C@H](C)C[C@@H]2[C@@]2(C)CC[C@@H](O)C[C@@H]12`, which EC50 is on record?
**A.** 5200 nM
